Consider ten compounds from ChEMBL document CHEMBL3763042, “Synthesis, biological evaluation and molecular modeling of a novel series of 7-azaindole based tri-heterocyclic compounds as potent CDK2/Cyclin E inhibitors” (Eur J Med Chem, 2016).

A short description of assay [1]: Cytotoxicity against human G361 cells assessed as cell viability after 72 hrs by fluorescence microplate reader method. It is filed as functional, cell-based. The settings on record: G-361, 72 h. The essentials: (§1)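 Cells were exposed to three-fold compound dilutions in triplicate for 72 h. Viability was read after adding Calcein AM, as live-cell fluorescence at 485/538 nm (excitation/emission).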

The next assay relates to G-361. Kind of assay: Induction of apoptosis in human G361 cells assessed as activation of caspases-3/7 at 50 uM using Ac-DEVD-AMC as substrate after 6 hrs by fluorescence microplate reader method relative to control. Type of assay: functional. The essentials: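 G361 cells were seeded at 20,000 cells/well overnight, then treated with compound for 24 h. A 3x caspase-3/7 buffer (HEPES pH 7.4, NaCl, KCl, MgCl2, EGTA, Nonidet P40, CHAPS, sucrose, DTT, PMSF) containing Ac-DEVD-AMC substrate was added, and plates were incubated at 37 °C. Fluorescence at 346/442 nm was read after 6 h and expressed relative to untreated control.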

The subject of assay [2] is K562. Kind of assay: Cytotoxicity against human K562 cells assessed as cell viability at 50 uM after 72 hrs by fluorescence microplate reader method. Type of assay: functional. The settings on record: K562, 72 h, read-out: Activity.
For assay [3], the system named is K562. The assay can be described thus: Cytotoxicity against human K562 cells assessed as cell viability after 72 hrs by fluorescence microplate reader method. Type of assay: functional, cell-based. The conditions noted are these: K562, 72 h. The essentials:
as §1

In assay [4] the test system is MCF7. Kind of assay: Cytotoxicity against human MCF7 cells assessed as cell viability after 72 hrs by fluorescence microplate reader method. It is filed as functional, cell-based. The settings on record: MCF7, 72 h. The essentials: as §1
In assay [5] the target is Cyclin-dependent kinase 2/cyclin E1 (Homo sapiens, UniProt P24941). Kind of assay: Inhibition of CDK2/Cyclin E (unknown origin) expressed in baculoviral infected insect Sf9 cells using histone H1 as substrate in presence of [gamma-33P]ATP.
Assay [6] is described as follows: Cytotoxicity against human G361 cells assessed as cell viability at 50 uM after 72 hrs by fluorescence microplate reader method. It is filed as functional. The settings on record: G-361, 72 h, read-out: Activity.
In assay [7] the test system is MCF7. The assay can be described thus: Cytotoxicity against human MCF7 cells assessed as cell viability at 50 uM after 72 hrs by fluorescence microplate reader method. It is filed as functional. The settings on record: MCF7, 72 h, read-out: Activity.

For the compound `O=S(=O)(c1ccccc1)n1c(-c2cn(CCc3c[nH]c4ncccc34)nn2)cc2cccnc21`, the IC50 in assay [1] was above 50 µM; in the assay on K562 [3] it was above 25 µM; with MCF7 [4], above 25 µM; in assay [5] (read-out: IC50), above 25 µM; in assay [5] (read-out: pIC50 (converted)), 25.1 µM. In the assay on G-361, the “fold change (FC)” value is 2.1. Besides, the viability at 50 µM with K562 [2] came to 82.7%; in assay [6], 71.1%; with MCF7 [7], 76.2%.
As to `c1cnc2[nH]c(-c3cn(CCCc4c[nH]c5ncccc45)nn3)cc2c1`, the IC50 in assay [1] is above 50 µM; with K562 [3] it was above 25 µM; with MCF7 [4], above 25 µM; in assay [5] (read-out: IC50), 8.7 µM; in assay [5] (read-out: pIC50 (converted)), 7.94 µM. Further, in the assay with G-361, the “fold change (FC)” value amounted to 1.9. For the same compound, the viability at 50 µM in the assay with K562 [2] turned out to be 91.5%; in assay [6], 81.8%; with MCF7 [7] it was 80.5%.
Regarding `CC[C@H](CO)Nc1nc(NCc2ccccc2)c2ncn(C(C)C)c2n1` [SELICICLIB], the IC50 in assay [1] came to 20.8 µM; with K562 [3] it was 30.9 µM; with MCF7 [4], 27.2 µM.
Consider `O=C(CCn1cc(-c2cc3cccnc3[nH]2)nn1)c1c[nH]c2ncccc12`, for which the IC50 in assay [1] was above 50 µM; in the assay on K562 [3], above 25 µM; in the assay on MCF7 [4], above 25 µM; in assay [5] (read-out: IC50), 3.6 µM; in assay [5] (read-out: pIC50 (converted)), 3.98 µM. The “fold change (FC)” value in the assay with G-361 came to 1.2. Besides, the viability at 50 µM in the assay on K562 [2] came to 75.8%; in assay [6] it was 62.4%; in the assay on MCF7 [7] it was 41.2%.
Consider `O=C(Cn1cc(-c2ccccc2)nn1)c1c[nH]c2ncccc12`, for which the IC50 in assay [1] is above 50 µM; in the assay on K562 [3] it was above 25 µM; with MCF7 [4], above 25 µM; in assay [5] (read-out: IC50) it was above 50 µM; in assay [5] (read-out: pIC50 (converted)) it was 100 µM. The “fold change (FC)” value in the assay with G-361 stood at 1.5. Further, the viability at 50 µM came to 95.9% in the assay on K562 [2], 86.8% in assay [6] and 82.8% in the assay on MCF7 [7].
Turning to `c1cnc2[nH]cc(CCn3nncc3-c3c[nH]c4ncccc34)c2c1`, the IC50 was above 50 µM in assay [1]; above 25 µM in the assay with K562 [3]; above 25 µM in the assay with MCF7 [4]; 9.1 µM in assay [5] (read-out: IC50); 10 µM in assay [5] (read-out: pIC50 (converted)). The “fold change (FC)” value with G-361 turned out to be 1.9. For the same compound, the viability at 50 µM in the assay on K562 [2] stood at 59.2%; in assay [6] it was 65.7%; in the assay with MCF7 [7] it was 58%.
Take `c1cnc2[nH]c(-c3cn(CCc4c[nH]c5ncccc45)nn3)cc2c1`: the IC50 was above 50 µM in assay [1]; above 50 µM with K562 [3]; 58.5 µM in the assay with MCF7 [4]; 30 µM in assay [5] (read-out: IC50); 31.6 µM in assay [5] (read-out: pIC50 (converted)). In addition, the “fold change (FC)” value in the assay on G-361 is recorded as 4.5. In addition, the viability at 50 µM with K562 [2] worked out at 67.2%; in assay [6], 59.1%; with MCF7 [7], 63.2%.
On to `O=C(Cn1nncc1-c1cc2cccnc2[nH]1)c1c[nH]c2ncccc12`, for which the IC50 in assay [1] was above 50 µM; in the assay with K562 [3], above 25 µM; in the assay on MCF7 [4] it was above 25 µM; in assay [5] (read-out: IC50), 3 µM; in assay [5] (read-out: pIC50 (converted)) it was 3.16 µM. The “fold change (FC)” value with G-361 was found to be 2.2. Moreover, the viability at 50 µM with K562 [2] is 91.1%; in assay [6], 96.3%; with MCF7 [7], 98%.
Turning to `Cc1ccc(NC(=O)c2ccc(CN3CCN(C)CC3)cc2)cc1Nc1nccc(-c2cccnc2)n1` [IMATINIB], the IC50 in the assay on K562 [3] was 0.73 µM; in the assay on MCF7 [4] it was above 10 µM.
In the case of `O=C(CCn1nncc1-c1cc2cccnc2[nH]1)c1c[nH]c2ncccc12`, the IC50 in assay [1] is above 50 µM; in the assay with K562 [3], above 25 µM; in the assay on MCF7 [4], above 25 µM; in assay [5] (read-out: IC50), 36.1 µM; in assay [5] (read-out: pIC50 (converted)), 31.6 µM. In assay [6], the viability at 50 µM was 62.7%.
